Test results published in article PMC9073653 (RSC Advances, 2019).

Columns and labels:
[1] = tested on: human fibroblasts (HAF); assay: SRB cytotoxicity assay, human fibroblasts HAF; assay type: cell-based; conditions: Fibroblast, 96 h, read-out: IC50 HAF
[2] = tested on: PC3 cells; assay: SRB antiproliferative assay, PC3; assay type: cell-based, human; conditions: in PC3 cells
[3] = tested on: DU145 cells; assay: SRB antiproliferative assay, DU145; assay type: cell-based, human; conditions: in DU145 cells
[4] = tested on: DU145 cells; assay: Transwell migration assay; assay type: cell-based, human; conditions: 10 μM, 24 h
[5] = tested on: DU145 cells; assay: Cell cycle analysis by PI staining and flow cytometry; assay type: cell-based, human; conditions: 10 μM, 24 h, control 9.66%
[6] = tested on: PARP and CL.PARP in DU145 cells; assay: Western blot of PARP and cleaved PARP; assay type: cell-based, human
[7] = tested on: DU145 cells; assay: Wound healing migration assay; assay type: cell-based, human; conditions: 10 μM, 24 h
[8] = tested on: DU145, PC3 and PC3M cell lines; assay: SRB antiproliferative assay, CRPC cell lines together; assay type: cell-based, human; conditions: across DU145, PC3 and PC3M
[9] = tested on: LNCaP cells; assay: SRB antiproliferative assay, LNCaP; assay type: cell-based; conditions: Homo sapiens, read-out: IC50 LNCaP
Method in brief: (§1)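 AR-positive human prostate cancer line, tested in vitro for antiproliferative activity by sulforhodamine B (SRB) staining, with IC50 as the read-out.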

[10] = tested on: 22RV1 cells; assay: SRB antiproliferative assay, 22RV1; assay type: cell-based; conditions: Homo sapiens, 22Rv1, read-out: IC50 22RV1
Method in brief: as §1

## C#CCOC(=O)C[C@H]1Oc2ccccc2C(=O)[C@]1(C)[N+](=O)[O-] [Compound 6]
[1]
  IC50: > 100 µM

## C[C@]1([N+](=O)[O-])C(=O)c2ccccc2O[C@@H]1CC(=O)OCc1ccccc1 [Compound 10]
[1]
  IC50: > 100 µM

## C[C@]1([N+](=O)[O-])C(=O)c2ccccc2O[C@@H]1CC(N)=O [Compound 11]
[1]
  IC50: > 100 µM

## CNC(=O)C[C@H]1Oc2ccccc2C(=O)[C@]1(C)[N+](=O)[O-] [Compound 12]
[1]
  IC50: > 100 µM

## CCNC(=O)C[C@H]1Oc2ccccc2C(=O)[C@]1(C)[N+](=O)[O-] [Compound 13]
[1]
  IC50: > 100 µM

## C#CCNC(=O)C[C@H]1Oc2ccccc2C(=O)[C@]1(C)[N+](=O)[O-] [Compound 14]
[1]
  IC50: > 100 µM

## CCCCNC(=O)C[C@H]1Oc2ccccc2C(=O)[C@]1(C)[N+](=O)[O-] [Compound 15]
[1]
  IC50: > 100 µM

## CC(C)(C)NC(=O)C[C@H]1Oc2ccccc2C(=O)[C@]1(C)[N+](=O)[O-] [Compound 16]
[1]
  IC50: > 100 µM

## CCCCCCCCNC(=O)C[C@H]1Oc2ccccc2C(=O)[C@]1(C)[N+](=O)[O-] [Compound 17]
[1]
  IC50: > 100 µM

## C[C@]1([N+](=O)[O-])C(=O)c2ccccc2O[C@@H]1CC(=O)NC1CCCCC1 [Compound 18]
[1]
  IC50: > 100 µM

## C[C@]1([N+](=O)[O-])C(=O)c2ccccc2O[C@@H]1CC(=O)NC12CC3CC(CC(C3)C1)C2 [Compound 19]
[2]
  more potent antiproliferative activity than cisplatin: 5.9 fold
[3]
  more potent antiproliferative activity than cisplatin: 1.6 fold
[1]
  IC50: > 100 µM

## C[C@]1([N+](=O)[O-])C(=O)c2ccccc2O[C@@H]1CC(=O)Nc1ccccc1 [Compound 20]
[1]
  IC50: > 100 µM

## C[C@]1([N+](=O)[O-])C(=O)c2ccccc2O[C@@H]1CC(=O)NCc1ccccc1 [Compound 21]
[1]
  IC50: > 100 µM

## C[C@]1([N+](=O)[O-])C(=O)c2ccccc2O[C@@H]1CC(=O)Nc1nccs1 [Compound 22]
[1]
  IC50: > 100 µM

## C[C@]1([N+](=O)[O-])C(=O)c2ccccc2O[C@@H]1CC(=O)Nc1ncccn1 [Compound 23]
[1]
  IC50: > 100 µM

## C[C@]1([N+](=O)[O-])C(=O)c2ccccc2O[C@@H]1CC(=O)Nc1ccc2[nH]ccc2c1 [Compound 24]
[1]
  IC50: > 100 µM

## C[C@]1([N+](=O)[O-])C(=O)c2ccccc2O[C@@H]1CC(=O)NNc1nc2ccccc2s1 [Compound 26]
[1]
  IC50: > 100 µM

## CN(C(=O)C[C@H]1Oc2ccccc2C(=O)[C@]1(C)[N+](=O)[O-])C1CCCCC1 [Compound 27]
[1]
  IC50: > 100 µM

## CN(C)C(=O)C[C@H]1Oc2ccccc2C(=O)[C@]1(C)[N+](=O)[O-] [Compound 28]
[1]
  IC50: > 100 µM

## C[C@]1([N+](=O)[O-])C(=O)c2ccccc2O[C@@H]1CC(=O)NC1CCCC1 [Compound 29]
[1]
  IC50: > 100 µM

## C[C@]1([N+](=O)[O-])C(=O)c2ccccc2O[C@@H]1CC(=O)NCC1CCCCC1 [Compound 31]
[1]
  IC50: > 100 µM

## CC12CC3CC(C)(C1)CC(NC(=O)C[C@H]1Oc4ccccc4C(=O)[C@]1(C)[N+](=O)[O-])(C3)C2 [Compound 32]
[1]
  IC50: > 100 µM

## CC[C@]1([N+](=O)[O-])C(=O)c2ccccc2O[C@@H]1CC(=O)NC12CC3CC(CC(C3)C1)C2 [Compound 33]
[1]
  IC50: > 100 µM

## CC[C@]1([N+](=O)[O-])C(=O)c2ccccc2O[C@@H]1CC(=O)NC1CCCCC1 [Compound 34]
[1]
  IC50: > 100 µM

## C[C@]1([N+](=O)[O-])C(=O)c2cc(C(F)(F)F)ccc2O[C@@H]1CC(=O)NC12CC3CC(CC(C3)C1)C2 [Compound 35]
[1]
  IC50: > 100 µM

## C[C@]1([N+](=O)[O-])C(=O)c2cc(F)ccc2O[C@@H]1CC(=O)NC12CC3CC(CC(C3)C1)C2 [Compound 36]
[4]
  migration rate in comparison with control: 23.94%
[5]
  percentage of G2/M phase cells: 0%
[6]
  expression of PARP and CL.PARP: promote the PARP to CL. PARP
[7]
  cell migration ability, wound healing: notably inhibited
[8]
  times more potent than the positive compound cisplatin: 2.3–19.4 times
[9]
  IC50: 4.4 µM
[10]
  IC50: 7.43 µM
[1]
  IC50: > 100 µM

## C[C@]1([N+](=O)[O-])C(=O)c2cc(Cl)ccc2O[C@@H]1CC(=O)NC12CC3CC(CC(C3)C1)C2 [Compound 37]
[1]
  IC50: > 100 µM

## C[C@]1([N+](=O)[O-])C(=O)c2cc(Br)ccc2O[C@@H]1CC(=O)NC12CC3CC(CC(C3)C1)C2 [Compound 38]
[1]
  IC50: 3.67 ± 0.56 µM

## COc1ccc2c(c1)C(=O)[C@](C)([N+](=O)[O-])[C@@H](CC(=O)NC13CC4CC(CC(C4)C1)C3)O2 [Compound 40]
[1]
  IC50: > 100 µM

## C[C@]1([N+](=O)[O-])C(=O)c2c(F)cccc2O[C@@H]1CC(=O)NC12CC3CC(CC(C3)C1)C2 [Compound 41]
[1]
  IC50: > 100 µM

## C[C@]1([N+](=O)[O-])C(=O)c2ccc(F)cc2O[C@@H]1CC(=O)NC12CC3CC(CC(C3)C1)C2 [Compound 42]
[1]
  IC50: > 100 µM

## C[C@]1([N+](=O)[O-])C(=O)c2cccc(F)c2O[C@@H]1CC(=O)NC12CC3CC(CC(C3)C1)C2 [Compound 43]
[1]
  IC50: > 100 µM

## C[C@]1(N)C(=O)c2cc(F)ccc2O[C@@H]1CC(=O)NC12CC3CC(CC(C3)C1)C2 [Compound 44]
[1]
  IC50: > 100 µM

## CC(=O)O[C@@]12CO[C@@H]1C[C@H](O)[C@@]1(C)C(=O)[C@H](O)C3=C(C)[C@@H](OC(=O)[C@H](O)[C@@H](NC(=O)OC(C)(C)C)c4ccccc4)C[C@@](O)([C@@H](OC(=O)c4ccccc4)[C@H]21)C3(C)C [Docetaxel, reference compound]
[1]
  IC50: 0.157 ± 0.031 µM
